Results: ChEMBL document CHEMBL1141851, “Two bioactive pentacyclic triterpene esters from the root bark of Hibiscus syriacus” (J Nat Prod, 1999)
In brackets after ≈: the same amount, converted by molar mass.

Key:
UACC-62 = assay: Cytotoxicity against human UACC-62 cells; type: functional; settings: read-out: ED50 (the source's name)
MCF7 = assay: Cytotoxicity against human MCF7 cells; type: functional; settings: read-out: ED50 (the source's name)
NCI-H23 = assay: Cytotoxicity against human NCI-H23 cells; type: functional; settings: read-out: ED50 (the source's name)
ACHN = assay: Cytotoxicity against human ACHN cells; type: functional; settings: read-out: ED50 (the source's name)
PC-3 = assay: Cytotoxicity against human PC-3 cells; type: functional; settings: read-out: ED50 (the source's name)
SW-620 = assay: Cytotoxicity against human SW620 cells; type: functional; settings: read-out: ED50 (the source's name)
HCT-15 = assay: Cytotoxicity against human HCT-15 cells; type: functional; settings: read-out: ED50 (the source's name)
SF-539 = assay: Cytotoxicity against human SF-539 cells; type: functional; settings: read-out: ED50 (the source's name)
Liver microsomes = assay: Antioxidant activity in rat liver microsomes assessed as inhibition of lipid peroxidation by TBARS assay; type: functional, Microsome
Outline: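 Rat liver microsomal suspension ([…]) mixed with 0.2 mM ascorbic acid. Peroxidation was started by adding 100 µM FeSO4·7H2O. Thiobarbituric acid reactive products were read at 532 nm to measure inhibition of lipid peroxidation. The method was adapted with minor modification from an earlier one.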

UO-31 = assay: Cytotoxicity against human UO-31 cells; type: functional; settings: read-out: ED50 (the source's name)

Compound	EC50 (UACC-62)	EC50 (MCF7)	EC50 (NCI-H23)	EC50 (ACHN)	EC50 (PC-3)	EC50 (SW-620)	EC50 (HCT-15)	EC50 (SF-539)	IC50 (Liver microsomes)	EC50 (UO-31)
COc1cccc2c1C(=O)c1c(O)c3c(c(O)c1C2=O)C[C@@](O)(C(=O)CO)C[C@@H]3O[C@H]1C[C@H](N)[C@H](O)[C@H](C)O1 [DOXORUBICIN]	0.2 µg/mL (≈ 0.368 µM)	0.1 µg/mL (≈ 0.184 µM)	0.1 µg/mL (≈ 0.184 µM)	0.3 µg/mL (≈ 0.552 µM)	0.4 µg/mL (≈ 0.736 µM)	0.1 µg/mL (≈ 0.184 µM)	0.6 µg/mL (≈ 1.1 µM)	0.2 µg/mL (≈ 0.368 µM)	–	–
CC1(C)CC[C@]2(CO)CC[C@]3(C)C(=CC[C@@H]4[C@@]5(C)CC[C@H](O)[C@@](C)(COC(=O)/C=C/c6ccc(O)c(O)c6)[C@@H]5CC[C@]43C)[C@@H]2C1	3.9 µg/mL (≈ 6.28 µM)	2.2 µg/mL (≈ 3.54 µM)	2.8 µg/mL (≈ 4.51 µM)	1.2 µg/mL (≈ 1.93 µM)	1.6 µg/mL (≈ 2.58 µM)	1.1 µg/mL (≈ 1.77 µM)	0.8 µg/mL (≈ 1.29 µM)	1.4 µg/mL (≈ 2.25 µM)	2.3 µg/mL (≈ 3.7 µM)	2 µg/mL (≈ 3.22 µM)
CC1(C)CC[C@]2(CO)CC[C@]3(C)C(=CC[C@@H]4[C@@]5(C)CC[C@H](OC(=O)/C=C/c6ccc(O)c(O)c6)[C@@](C)(CO)[C@@H]5CC[C@]43C)[C@@H]2C1	2.3 µg/mL (≈ 3.7 µM)	1.8 µg/mL (≈ 2.9 µM)	1.7 µg/mL (≈ 2.74 µM)	2.1 µg/mL (≈ 3.38 µM)	2.2 µg/mL (≈ 3.54 µM)	1 µg/mL (≈ 1.61 µM)	1.3 µg/mL (≈ 2.09 µM)	2 µg/mL (≈ 3.22 µM)	1.1 µg/mL (≈ 1.77 µM)	1.7 µg/mL (≈ 2.74 µM)
VITAMIN E	–	–	–	–	–	–	–	–	1.6 µg/mL	–
